# Assay results: ChEMBL document CHEMBL1151475, “Thiopurine drugs azathioprine and 6-mercaptopurine inhibit Mycobacterium paratuberculosis growth in vitro” (2008)
# Key:
# [1] = system: Mycobacterium avium subsp. paratuberculosis; experiment: Antituberculosis activity against Mycobacterium paratuberculosis ATCC 19698 isolated from bovine assessed as lowest drug level producing inhibition at 10^6 CFU of inoculum by MGIT 960 susceptibility test; type: functional
# Outline: (§1)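 M. paratuberculosis ATCC 19698 at 10^6 CFU per MGIT ParaTB tube in duplicate, drugs at final 1.0–64.0 μg/ml, 37°C in MGIT 960. Inhibition is the lowest concentration whose time to detection exceeds the 1:100 diluted-inoculum solvent control. No detectable growth means the tube never signals positive through 56 days.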
# [2] = system: Mycobacterium avium subsp. paratuberculosis; experiment: Antituberculosis activity against Mycobacterium paratuberculosis ATCC 19698 isolated from bovine assessed as minimum drug level resulting in no detectable growth at 10^6 CFU of inoculum after 56 days by MGIT 960 susceptibility test; type: functional; outline: as §1
# [3] = system: Mycobacterium avium subsp. paratuberculosis; experiment: Antituberculosis activity against Mycobacterium paratuberculosis JTC303 isolated from bovine assessed as minimum drug level required for inhibition by MGIT 960 susceptibility test; type: functional
# Outline: (§2)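 10^5 to 10^6 CFU from single-cell suspensions inoculated in duplicate into MGIT ParaTB medium with supplement and egg yolk. Drugs were at final 0.5–64.0 μg/ml, with 128.0 μg/ml added for some strains. Tubes were incubated at 37°C in MGIT 960. Inhibition is the lowest concentration giving a time to detection longer than a drug-free 1:100 inoculum control. Killing is no positive signal through 56 days.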
# [4] = system: Mycobacterium avium subsp. paratuberculosis; experiment: Antituberculosis activity against Mycobacterium paratuberculosis JTC303 isolated from bovine assessed as minimum drug level required for killing after 56 days by MGIT 960 susceptibility test; type: functional; outline: as §2
# [5] = system: Mycobacterium avium subsp. paratuberculosis; experiment: Antituberculosis activity against Mycobacterium paratuberculosis UCF-4 isolated from Crohn's disease patient assessed as minimum drug level required for inhibition by MGIT 960 susceptibility test; type: functional; outline: as §2
# [6] = system: Mycobacterium avium subsp. paratuberculosis; experiment: Antituberculosis activity against Mycobacterium paratuberculosis UCF-5 isolated from Crohn's disease patient assessed as minimum drug level required for killing after 56 days by MGIT 960 susceptibility test; type: functional; outline: as §2
# [7] = system: Mycobacterium avium subsp. paratuberculosis; experiment: Antituberculosis activity against Mycobacterium paratuberculosis UCF-7 isolated from Crohn's disease patient assessed as minimum drug level required for inhibition by MGIT 960 susceptibility test; type: functional; outline: as §2
# [8] = system: Mycobacterium avium subsp. paratuberculosis; experiment: Antituberculosis activity against Mycobacterium paratuberculosis B213 isolated from bovine assessed as minimum drug level required for killing after 56 days by MGIT 960 susceptibility test; type: functional; outline: as §2
# [9] = system: Mycobacterium avium subsp. paratuberculosis; experiment: Antituberculosis activity against Mycobacterium paratuberculosis B236 isolated from bovine assessed as minimum drug level required for inhibition by MGIT 960 susceptibility test; type: functional; outline: as §2
# [10] = system: Mycobacterium avium subsp. paratuberculosis; experiment: Antituberculosis activity against Mycobacterium paratuberculosis B236 isolated from bovine assessed as minimum drug level required for killing after 56 days by MGIT 960 susceptibility test; type: functional; outline: as §2
# [11] = system: Mycobacterium avium subsp. paratuberculosis; experiment: Antituberculosis activity against Mycobacterium paratuberculosis B238 isolated from bovine assessed as minimum drug level required for inhibition by MGIT 960 susceptibility test; type: functional; outline: as §2
# [12] = system: Mycobacterium avium subsp. paratuberculosis; experiment: Antituberculosis activity against Mycobacterium paratuberculosis UCF-8 isolated from Crohn's disease patient assessed as minimum drug level required for inhibition by MGIT 960 susceptibility test; type: functional; outline: as §2
# [13] = system: Mycobacterium avium subsp. paratuberculosis; experiment: Antituberculosis activity against Mycobacterium paratuberculosis UCF-8 isolated from Crohn's disease patient assessed as minimum drug level required for killing after 56 days by MGIT 960 susceptibility test; type: functional; outline: as §2
# [14] = system: Mycobacterium avium subsp. paratuberculosis; experiment: Antituberculosis activity against Mycobacterium paratuberculosis B244 isolated from bovine assessed as minimum drug level required for inhibition by MGIT 960 susceptibility test; type: functional; outline: as §2
# [15] = system: Mycobacterium avium subsp. paratuberculosis; experiment: Antituberculosis activity against Mycobacterium paratuberculosis B244 isolated from bovine assessed as minimum drug level required for killing after 56 days by MGIT 960 susceptibility test; type: functional; outline: as §2
# [16] = system: Mycobacterium avium; experiment: Antituberculosis activity against Mycobacterium avium ATCC 25291 isolated from chicken assessed as minimum drug level required for inhibition by MGIT 960 susceptibility test; type: functional; outline: as §2
# [17] = system: Mycobacterium avium; experiment: Antituberculosis activity against Mycobacterium avium ATCC 25291 isolated from chicken assessed as minimum drug level required for killing within 15 days by MGIT 960 susceptibility test; type: functional
# [18] = system: Mycobacterium avium; experiment: Antituberculosis activity against Mycobacterium avium 104 isolated from AIDS patient assessed as minimum drug level required for killing within 15 days by MGIT 960 susceptibility test; type: functional
# [19] = system: Mycobacterium avium; experiment: Antituberculosis activity against Mycobacterium avium JTC48627 isolated from bison fecal sample assessed as minimum drug level required for killing within 15 days by MGIT 960 susceptibility test; type: functional, Feces
# [20] = system: Mycobacterium avium; experiment: Antituberculosis activity against Mycobacterium avium JTC981 isolated from bongo fecal sample assessed as minimum drug level required for inhibition by MGIT 960 susceptibility test; type: functional, Feces; outline: as §2
# [21] = system: Mycobacterium avium; experiment: Antituberculosis activity against Mycobacterium avium JTC981 isolated from bongo fecal sample assessed as minimum drug level required for killing within 15 days by MGIT 960 susceptibility test; type: functional, Feces
# [22] = system: Mycobacterium avium; experiment: Antituberculosis activity against Mycobacterium avium EPA3 isolated from water assessed as minimum drug level required for killing within 15 days by MGIT 960 susceptibility test; type: functional
# [23] = system: Mycobacterium avium; experiment: Antituberculosis activity against Mycobacterium avium WSLH1544 isolated from water assessed as minimum drug level required for inhibition by MGIT 960 susceptibility test; type: functional; outline: as §2
# [24] = system: Mycobacterium avium; experiment: Antituberculosis activity against Mycobacterium avium WSLH1544 isolated from water assessed as minimum drug level required for killing within 15 days by MGIT 960 susceptibility test; type: functional
# [25] = system: Mycolicibacterium phlei; experiment: Antituberculosis activity against Mycobacterium phlei ATCC 11758 assessed as minimum drug level required for killing after 56 days by MGIT 960 susceptibility test; type: functional
# Outline: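 Duplicate MGIT ParaTB tubes with egg yolk and supplement received 10^5 to 10^6 CFU and thiopurine (in 0.05 M NaOH/10 mM PBS) at final 0.5 to 64.0 μg/ml, plus 128.0 μg/ml for some strains. Tubes were incubated at 37°C in the MGIT 960. The value is the minimum concentration whose tubes never signalled positive by 56 days.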
# [26] = system: Mycolicibacterium smegmatis; experiment: Antituberculosis activity against Mycobacterium smegmatis ATCC 14468 assessed as minimum drug level required for inhibition by MGIT 960 susceptibility test; type: functional
# Outline: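 MGIT ParaTB tubes were supplemented with egg yolk and inoculated in duplicate with 10^5 to 10^6 CFU from single-cell suspensions. Thiopurines were dissolved in 0.05 M NaOH in 10 mM PBS and tested at final 0.5 to 64.0 μg/ml, with 128.0 μg/ml added for some strains. Tubes ran at 37°C in the MGIT 960. The value is the lowest concentration giving a time-to-detection longer than a drug-free 1:100 inoculum control.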
# [27] = system: Mycolicibacterium smegmatis; experiment: Antituberculosis activity against Mycobacterium smegmatis ATCC 14468 assessed as minimum drug level required for killing after 56 days by MGIT 960 susceptibility test; type: functional; outline: as §2
# [28] = system: Escherichia coli; experiment: Antituberculosis activity against Escherichia coli ATCC 25922 clinical isolate assessed as minimum drug level required for inhibition by MGIT 960 susceptibility test; type: functional
# [29] = system: Escherichia coli; experiment: Antituberculosis activity against Escherichia coli ATCC 25922 clinical isolate assessed as minimum drug level required for killing after 56 days by MGIT 960 susceptibility test; type: functional
# [30] = system: Enterococcus faecalis; experiment: Antituberculosis activity against Enterococcus faecalis ATCC 29212 isolated from human urine assessed as minimum drug level required for killing after 56 days by MGIT 960 susceptibility test; type: functional
# [31] = system: Mycobacterium avium subsp. paratuberculosis; experiment: Antituberculosis activity against Mycobacterium paratuberculosis UCF-7 isolated from Crohn's disease patient assessed as colony counts at 4 ug after 12 days by MGIT 960 susceptibility test; type: functional
smiles,measurement,setting,value
Sc1ncnc2nc[nH]c12 [MERCAPTOPURINE ANHYDROUS],Activity,[1],1 µg/mL
same,Activity,[2],32 µg/mL
same,Activity,[3],1 µg/mL
same,Activity,[4],32 µg/mL
same,Activity,[5],2 µg/mL
same,Activity,[6],>32 µg/mL
same,Activity,[7],<1 µg/mL
same,Activity,[8],>32 µg/mL
same,Activity,[9],4 µg/mL
same,Activity,[10],>32 µg/mL
same,Activity,[11],4 µg/mL
same,Activity,[12],<1 µg/mL
same,Activity,[13],16 µg/mL
same,Activity,[14],4 µg/mL
same,Activity,[15],>32 µg/mL
same,Activity,[16],>64 µg/mL
same,Activity,[17],>64 µg/mL
same,Activity,[18],>64 µg/mL
same,Activity,[19],>64 µg/mL
same,Activity,[20],>64 µg/mL
same,Activity,[21],>64 µg/mL
same,Activity,[22],>64 µg/mL
same,Activity,[23],8 µg/mL
same,Activity,[24],>64 µg/mL
same,Activity,[25],16 µg/mL
same,Activity,[26],>128 µg/mL
same,Activity,[27],>128 µg/mL
same,Activity,[28],>128 µg/mL
same,Activity,[29],>128 µg/mL
same,Activity,[30],>128 µg/mL
same,log10CFU/ml,[31],3.19
